Laboratory results from paper PMC10560980 (International Journal for Parasitology: Drugs and Drug …, 2023).
“Also recorded” adds a separate entry of the source. Like-named read-outs stand apart in the source and are kept apart here.

How the values were obtained:
[1] = system: BRIS/91/HEPU/1279 trophozoites; test: Minimum lethal concentration; format: cell-based, Giardia duodenalis; conditions: 48 h exposure, then four days in culture
Method in brief: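 Assemblage B BRIS/91/HEPU/1279 trophozoites in modified TYI-S-33 were exposed to compound for 48 h. They were then returned to drug-free culture for four more days and imaged by brightfield at 10x to judge regrowth. Albendazole ran alongside. Experiments were done at least three times in duplicate.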

[2] = system: assemblage B G. duodenalis BRIS/91/HEPU/1279 trophozoites; test: G. duodenalis compound susceptibility assay; format: cell-based; conditions: Giardia duodenalis
[3] = system: Neonatal Foreskin Fibroblasts (NFF); test: Mammalian cell susceptibility assay; format: cell-based, human; conditions: for IC50: read-out: IC50 (M; mean ± SD) NFF; for Selectivity: NFF IC50 / Giardia IC50
[4] = system: L. donovani DD8 amastigotes; test: L. donovani intracellular amastigote imaging assay in THP-1 cells; format: cell-based; conditions: Leishmania donovani, THP-1, 96 h, read-out: IC50 (M; mean ± SD) L. donovani
Method in brief: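 L. donovani DD8 promastigotes were kept in modified M199 Hanks medium, pH 6.8, with 10% heat-inactivated FBS at 27 °C. PMA-differentiated THP-1 cells were infected with metacyclic promastigotes (1:5 host:parasite), then exposed 96 h to 80–0.004 µM final. Cells were fixed in 4% paraformaldehyde, stained with SYBR green/CellMask Deep Red and imaged at 20x; an infected cell held >3 parasites. Controls were 2 µM amphotericin B and 0.4% DMSO. Assays ran twice in triplicate; IC50 came from 4-parameter regression.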

[5] = system: Enterococci faecalis (ATCC 29212); test: Antibacterial microbroth dilution; format: cell-based; conditions: 20 h exposure, LB broth
Method in brief: (§1)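 Broth microdilution per CLSI in LB broth. A 20 mM test-compound solution was diluted in LB broth. Organisms were exposed to compound for 20 h, then growth inhibition was scored to define the MIC. Ampicillin was the positive control.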

[6] = system: Staphylococcus aureus (ATCC 29213); test: Antibacterial microbroth dilution; format: cell-based; conditions: 20 h exposure, LB broth
Method in brief: as §1

[7] = system: Escherichia coli (ATCC 25922); test: Antibacterial microbroth dilution; format: cell-based; conditions: 20 h exposure, LB broth
Method in brief: as §1

[8] = system: Plasmodium falciparum 3D7 asexual erythrocytic parasites; test: 48 h [3H]-hypoxanthine incorporation assay; format: cell-based; conditions: for IC50: Plasmodium falciparum, 3D7, 48 h, read-out: IC50 (M; mean ± SD) P. falciparum; for average % inhibition at highest concentration tested, P. falciparum: at 5.0 × 10^−5 M (50 μM), 50 µM
Method in brief: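 Compound exposure and [3H]-hypoxanthine uptake ran 48 h. Controls were uninfected RBC background, untreated, DMSO vehicle and chloroquine. % inhibition was taken versus matched vehicle minus background. At least two independent assays were run in triplicate. Where no IC50 could be fitted, % inhibition at the highest concentration was reported.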

[9] = system: G. duodenalis BRIS/87/HEPU/713 assemblage A; test: G. duodenalis compound susceptibility assay; format: cell-based; conditions: Giardia duodenalis, 48 h, read-out: IC50 (nM; mean ± SD) AA
[10] = system: Human Embryonic Kidney (HEK-293) cells; test: Mammalian cell susceptibility assay, HEK-293; format: cell-based; conditions: HEK293, read-out: growth inhibition, HEK293
[11] = system: faecal microbiome; test: Microbiome assessment; format: in vivo, outbred Swiss mice
Method in brief: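 Three groups of 12 outbred Swiss mice received vehicle control, metronidazole 100 mg/kg or test compound 7.4 mg/kg daily on days 1, 2 and 3. Faecal samples were collected from individual animals on days 0–5 and stored at room temperature in 80% ethanol. About 0.2 g of each sample was homogenised with glass beads in lysis buffer for 16S rRNA profiling.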

[12] = system: Trypanosoma cruzi Tulahuen strain intracellular amastigotes; test: T. cruzi intracellular amastigote imaging assay in 3T3 cells; format: cell-based; conditions: for IC50: Trypanosoma cruzi, TULAHUEN, NIH3T3, read-out: IC50 (M; mean ± SD) T. cruzi
Method in brief: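 T. cruzi Tulahuen was maintained in 3T3 fibroblasts in phenol red-free RPMI with 10% FBS and passaged with freshly egressed trypomastigotes. Intracellular amastigotes were scored by high-content imaging, with final concentrations up to 73.2 µM. Each compound was run as single point over three experimental replicates. Controls were 30 µM puromycin (host cells) and 12 µM nifurtimox (amastigotes). IC50 came from 4-parameter variable-slope nonlinear regression.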

[13] = system: MTZ resistant assemblage B BRIS/91/HEPU/1279m1 parasites; test: G. duodenalis compound susceptibility assay; format: cell-based; conditions: Giardia duodenalis, 48 h, read-out: IC50 (nM; mean ± SD) AB-MTZ
Method in brief: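 The metronidazole-resistant assemblage B line was kept in modified TYI-S-33 with 10% heat-inactivated FBS and penicillin/streptomycin under 15 µM metronidazole, withdrawn two days before testing. Trophozoites had 48 h dose-response exposure and were scored by automated microscopy, at least three times in triplicate. Inhibition was taken versus DMSO vehicle minus media background. IC50 came from 4-parameter variable-slope nonlinear regression.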

[14] = Aqueous solubility; format: physicochemical
[15] = system: G. duodenalis BAH2c2; test: In vivo efficacy in mouse model of giardiasis; set-up: species or system outbred Swiss mice
Method in brief: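 Seven-day-old outbred Swiss pups (groups of ten) were orally gavaged with 10^5 BAH2c2 trophozoites in 0.9% saline. Faecal cysts were tracked daily by centrifugal flotation and immunofluorescence counting. About 1 week post-infection, mice received oral gavage once daily for three days: vehicle, test compound, or metronidazole 100 mg/kg. The next day, small-intestine trophozoites were counted manually and large-intestine cysts per gram. Efficacy followed WAAVP guidelines; groups were compared by t-test.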

[16] = Storage stability of solid; format: physicochemical; conditions: crystalline solid; ambient conditions; several months
[17] = system: Giardia; conditions: in humans; ref Nabarro et al., 2015; cited from earlier work
[18] = 48 h, read-out: IC50 (M; mean ± SD) Giardia (48h), Compounds Australia samples, assemblage B BRIS/91/HEPU/1279 trophozoites, 48 h, > = highest concentration tested
[19] = read-out: IC50 (M; mean ± SD) Giardia AB, purchased (ChemDiv) or synthesized batches, assemblage B BRIS/91/HEPU/1279
[20] = 0.74 mg/kg for three days, oral gavage, PBS vehicle
[21] = 7.4 mg/kg daily for three days, 50%PBS/DMSO vehicle, P > 0.05
[22] = 100 mg/kg for three days, positive control, first experiment

In the case of `CCCSc1ccc2nc(NC(=O)OC)[nH]c2c1` [ABZ, Albendazole, reference compound], the “minimum lethal concentration (MLC)” value [1] is reported as 0.15 µM, the IC50 [2, 18] is reported as 57 nM and the IC50 [2, 19] is reported as 57 nM. For the same compound, the IC50 ([3]; Homo sapiens, Fibroblast) was 1.1 µM and the Selectivity [3] was 19.3.
`C[C@@H]1[C@H](O)[C@@H](C)/C=C/C=C/C=C/C=C/C=C/C=C/C=C/[C@H](O[C@@H]2O[C@H](C)[C@@H](O)[C@H](N)[C@@H]2O)C[C@@H]2O[C@](O)(C[C@@H](O)C[C@@H](O)[C@H](O)CC[C@@H](O)C[C@@H](O)CC(=O)O[C@H]1C)C[C@H](O)[C@H]2C(=O)O` [AMB, Amphotericin B, reference compound] gave an IC50 [4] of 0.087 µM.
With `CC1(C)S[C@@H]2[C@H](NC(=O)[C@H](N)c3ccccc3)C(=O)N2[C@H]1C(=O)O` [AMP, ampicillin, reference compound] the “MIC (M) E. faecalis” value [5] was <3.7e-05 M, the “MIC (M) S. aureus” value [6] was <3.7e-05 M and the “MIC (M) E. coli” value [7] was <3.7e-05 M.
With `CCN(CC)CCCC(C)Nc1ccnc2cc(Cl)ccc12` (stereo not shown) [CQ, chloroquine, reference compound] the IC50 [8] was 0.014 µM and the IC50 ([3]; Homo sapiens, Fibroblast) was 31 µM.
For `Cc1cc2[nH]c(C(=O)Nc3ccccc3Cl)c(CN3CCOCC3)c2s1` [Compound 2, N-(2-chlorophenyl)-2-methyl-6-(morpholinomethyl)-4H-thieno [3,2-b]pyrrole-5-carboxamide], the IC50 [8] was > 50 µM, the “average % inhibition at highest concentration tested, P. falciparum” value [8] was < 50% and the “average % inhibition at highest concentration tested, P. falciparum” value ([8]; listed as 2b) was 2.0%. The IC50 [9] was 10 nM, the “minimum lethal concentration (MLC)” value [1] was 0.062 µM and the inhibition at 100 µM [10] was < 50%. The “change in bacterial profile of faecal microbiome” value ([11]; 7.4 mg/kg daily for three days) was “does not impact the normal gut microbiota; also recorded: did not detect any significant (P < 0.05) changes in the bacterial profile; also recorded: did not significantly impact the gut microbial diversity”, the IC50 [4] was > 80 µM and the IC50 [12] was > 73 µM. For the same compound, the “growth inhibition, T. cruzi” value ([12]; up to highest concentration tested) was < 50%, the IC50 [13] was 5.5 nM and the aqueous solubility [14] was “poor”. The “reduction of cyst burden vs vehicle” value [15, 20] was 98.8%, the “reduction of trophozoite burden vs vehicle” value [15, 20] was 73.5% and the “reduction of cyst burden vs vehicle” value [15, 21] was 80.1%. The “reduction of trophozoite burden vs vehicle” value [15, 21] was 54.2%, the “MIC (M) E. faecalis” value [5] was >0.0002 M and the “MIC (M) S. aureus” value [6] was >0.0002 M. The stability to storage [16] was “stable”, the IC50 [2, 18] was 310 nM and the IC50 ([2]; 48 h, read-out: IC50 (nM; mean ± SD) AB, purchased/resynthesised batches, 48 h, BRIS/91/HEPU/1279 assemblage B) was 8.6 to 12 nM. The IC50 [2, 19] was 12 nM, the “MIC (M) E. coli” value [7] was >0.0002 M and the IC50 ([3]; Homo sapiens, Fibroblast) was > 10 µM. The inhibition at 100 µM ([3]; Homo sapiens, Fibroblast, read-out: growth inhibition, NFF) was < 50%, the Selectivity [3] was >32 and the selectivity indices ([3]; follow up studies, NFF and HEK293 vs Giardia) was > 8333.
In the case of `Cc1ncc([N+](=O)[O-])n1CCO` [MTZ, metronidazole, reference compound], the “change in bacterial profile of faecal microbiome” value ([11]; 100 mg/kg daily for three days) is listed as “significant shift from the vehicle (DMSO/PBS) and compound 2 exposed mice from Day 1–3”, the reported failure rates [17] is listed as “up to 40%” and the “reduction of cyst burden vs vehicle” value [15, 22] is listed as 65.6%. For the same compound, the “reduction of trophozoite burden vs vehicle” value [15, 22] was 98.1%.
In the case of `CC1CS(=O)(=O)CCN1/N=C/c1ccc([N+](=O)[O-])o1` (stereo not shown) [NFX, nifurtimox, reference compound], the IC50 [12] is reported as 0.98 µM.
